From ChEMBL document CHEMBL5653631, “A Potent and Selective ULK1 Inhibitor Suppresses Autophagy and Sensitizes Cancer Cells to Nutrient Stress” (iScience, 2018) come the findings set out here.

Each structure is given as a SMILES string.

Assay [1] has as its target T1, TGF-beta receptor type-1 (Homo sapiens) (UniProt P36897).
T1 sequence (whole entry): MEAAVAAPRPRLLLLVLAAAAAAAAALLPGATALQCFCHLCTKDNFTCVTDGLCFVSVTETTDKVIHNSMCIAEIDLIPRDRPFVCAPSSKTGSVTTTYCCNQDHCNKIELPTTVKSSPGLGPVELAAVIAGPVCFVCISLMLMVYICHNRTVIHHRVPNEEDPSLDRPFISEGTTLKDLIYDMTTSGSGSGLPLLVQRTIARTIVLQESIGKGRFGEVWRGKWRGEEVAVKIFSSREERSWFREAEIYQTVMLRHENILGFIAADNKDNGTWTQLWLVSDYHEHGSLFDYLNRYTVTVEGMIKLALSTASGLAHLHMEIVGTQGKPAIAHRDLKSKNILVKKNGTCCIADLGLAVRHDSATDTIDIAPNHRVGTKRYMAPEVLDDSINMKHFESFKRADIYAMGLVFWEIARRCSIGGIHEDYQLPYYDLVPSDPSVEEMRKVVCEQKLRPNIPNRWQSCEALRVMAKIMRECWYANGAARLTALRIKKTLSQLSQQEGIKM
As to the kind of experiment: Inhibition of human recombinant TGFbR1 at 40 nM related to control ULK1.

Assay [2] deals with T2, Serine/threonine-protein kinase BRSK2 (Homo sapiens) (UniProt Q8IWQ3).
T2 sequence (whole entry): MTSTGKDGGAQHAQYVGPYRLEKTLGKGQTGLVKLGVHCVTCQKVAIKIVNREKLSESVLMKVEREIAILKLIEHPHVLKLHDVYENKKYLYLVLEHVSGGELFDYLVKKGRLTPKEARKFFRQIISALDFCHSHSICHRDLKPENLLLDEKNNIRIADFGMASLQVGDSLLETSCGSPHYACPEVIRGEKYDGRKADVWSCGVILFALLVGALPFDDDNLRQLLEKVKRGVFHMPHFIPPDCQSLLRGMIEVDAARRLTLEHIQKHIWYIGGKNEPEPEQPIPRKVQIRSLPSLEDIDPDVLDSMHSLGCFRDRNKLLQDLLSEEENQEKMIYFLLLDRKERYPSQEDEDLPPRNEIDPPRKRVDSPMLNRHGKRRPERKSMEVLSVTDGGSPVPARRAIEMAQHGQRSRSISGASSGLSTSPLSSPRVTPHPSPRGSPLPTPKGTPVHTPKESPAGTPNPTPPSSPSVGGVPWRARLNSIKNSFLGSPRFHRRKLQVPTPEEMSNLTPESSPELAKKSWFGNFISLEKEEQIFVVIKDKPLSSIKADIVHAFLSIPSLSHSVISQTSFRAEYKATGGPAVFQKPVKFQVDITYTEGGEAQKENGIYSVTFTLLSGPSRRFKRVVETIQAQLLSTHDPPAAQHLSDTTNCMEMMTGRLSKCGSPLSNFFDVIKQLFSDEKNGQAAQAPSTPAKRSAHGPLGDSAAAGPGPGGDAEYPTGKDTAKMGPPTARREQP
As to the kind of experiment: Inhibition of human recombinant BRSK2 at 40 nM in presence of ATP by radiometric assay relative to control. The method in brief: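 Recombinant human kinase panel (327 kinases) run as radiometric activity assays, each kinase in duplicate at one compound concentration. Activity remaining expressed relative to vehicle control; percent inhibition taken as 100% minus % activity remaining.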

Assay [3] concerns the target Serine/threonine-protein kinase PAK 6 (Homo sapiens) (UniProt Q9NQU5). As to the kind of experiment: Inhibition of human recombinant PAK6 at 40 nM related to control ULK1.
Assay [4] concerns the target Serine/threonine-protein kinase WNK1 (Homo sapiens) (UniProt Q9H4A3). As to the kind of experiment: Inhibition of human recombinant Wnk1 at 500 nM in presence of ATP by radiometric assay relative to control.
The target in assay [5] is Dual specificity tyrosine-phosphorylation-regulated kinase 1B (Homo sapiens) (UniProt Q9Y463). As to the kind of experiment: Inhibition of human recombinant DYRK1B at 500 nM in presence of ATP by radiometric assay relative to control.
Dual specificity tyrosine-phosphorylation-regulated kinase 1B (Homo sapiens), sequence (Q9Y463 whole entry, looked up): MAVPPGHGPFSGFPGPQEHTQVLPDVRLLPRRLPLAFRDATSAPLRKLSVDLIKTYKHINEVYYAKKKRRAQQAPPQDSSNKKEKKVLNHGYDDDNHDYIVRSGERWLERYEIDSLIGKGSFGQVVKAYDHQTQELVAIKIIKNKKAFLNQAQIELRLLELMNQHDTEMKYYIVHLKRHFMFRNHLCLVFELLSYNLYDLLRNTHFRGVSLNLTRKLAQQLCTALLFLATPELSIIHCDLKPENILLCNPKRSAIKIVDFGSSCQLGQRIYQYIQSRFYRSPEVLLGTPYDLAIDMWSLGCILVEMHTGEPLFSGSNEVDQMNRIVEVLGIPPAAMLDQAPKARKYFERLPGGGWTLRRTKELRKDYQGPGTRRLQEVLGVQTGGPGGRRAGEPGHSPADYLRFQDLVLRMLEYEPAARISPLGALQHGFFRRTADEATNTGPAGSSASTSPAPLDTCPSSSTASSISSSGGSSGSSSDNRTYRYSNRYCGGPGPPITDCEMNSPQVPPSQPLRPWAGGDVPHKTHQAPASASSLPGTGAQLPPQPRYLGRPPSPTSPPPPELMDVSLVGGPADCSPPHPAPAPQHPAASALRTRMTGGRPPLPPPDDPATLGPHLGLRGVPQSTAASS
For assay [6], the target named is RAF proto-oncogene serine/threonine-protein kinase (Homo sapiens) (UniProt P04049). As to the kind of experiment: Inhibition of human recombinant RAF1 at 500 nM related to control ULK1.
RAF proto-oncogene serine/threonine-protein kinase (Homo sapiens), sequence (P04049 whole entry): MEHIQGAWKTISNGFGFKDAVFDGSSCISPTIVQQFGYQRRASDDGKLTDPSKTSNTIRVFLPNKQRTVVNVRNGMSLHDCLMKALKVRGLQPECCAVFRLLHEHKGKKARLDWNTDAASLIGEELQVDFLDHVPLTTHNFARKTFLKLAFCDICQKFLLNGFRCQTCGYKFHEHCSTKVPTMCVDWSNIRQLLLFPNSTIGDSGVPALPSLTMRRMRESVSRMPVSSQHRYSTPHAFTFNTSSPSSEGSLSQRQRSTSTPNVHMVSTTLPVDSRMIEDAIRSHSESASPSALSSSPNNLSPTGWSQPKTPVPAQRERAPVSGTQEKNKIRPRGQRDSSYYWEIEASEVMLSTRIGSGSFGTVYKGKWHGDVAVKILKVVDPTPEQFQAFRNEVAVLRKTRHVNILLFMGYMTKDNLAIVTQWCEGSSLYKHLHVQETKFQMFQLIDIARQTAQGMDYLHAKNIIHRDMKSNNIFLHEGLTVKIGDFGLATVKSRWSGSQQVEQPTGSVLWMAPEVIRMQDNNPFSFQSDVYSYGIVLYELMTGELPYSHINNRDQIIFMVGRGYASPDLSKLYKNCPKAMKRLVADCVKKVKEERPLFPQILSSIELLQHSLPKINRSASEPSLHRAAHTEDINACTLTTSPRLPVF
Assay [7] addresses Serine/threonine-protein kinase mTOR (Homo sapiens) (UniProt P42345). As to the kind of experiment: Inhibition of human recombinant FRAP at 500 nM in presence of ATP by radiometric assay relative to control.
Assay [8] has as its target Hepatocyte growth factor receptor (Homo sapiens) (UniProt P08581). As to the kind of experiment: Inhibition of human recombinant MET at 500 nM in presence of ATP by radiometric assay relative to control.
The target of assay [9] is Serine/threonine-protein kinase pim-1 (Homo sapiens) (UniProt P11309). As to the kind of experiment: Inhibition of human recombinant PIM1 at 500 nM in presence of ATP by radiometric assay relative to control.
Assay [10] addresses Ribosomal protein S6 kinase alpha-4 (Homo sapiens) (UniProt O75676). As to the kind of experiment: Inhibition of human recombinant MSK2 at 500 nM related to control ULK1.
Assay [11] has as its target cAMP-dependent protein kinase catalytic subunit alpha (Homo sapiens) (UniProt P17612). As to the kind of experiment: Inhibition of human recombinant PKACalpha at 500 nM in presence of ATP by radiometric assay relative to control.
For assay [12], the target named is Serine/threonine-protein kinase 32A (Homo sapiens) (UniProt Q8WU08). As to the kind of experiment: Inhibition of human recombinant YANK1 at 15 nM in presence of ATP by radiometric assay relative to control.
Assay [13] addresses TRAF2 and NCK-interacting protein kinase (Homo sapiens) (UniProt Q9UKE5). As to the kind of experiment: Inhibition of human recombinant TNIK at 15 nM in presence of ATP by radiometric assay relative to control.
Assay [14] addresses T3, Protein kinase C zeta type (Homo sapiens) (UniProt Q05513).
T3 sequence (whole entry): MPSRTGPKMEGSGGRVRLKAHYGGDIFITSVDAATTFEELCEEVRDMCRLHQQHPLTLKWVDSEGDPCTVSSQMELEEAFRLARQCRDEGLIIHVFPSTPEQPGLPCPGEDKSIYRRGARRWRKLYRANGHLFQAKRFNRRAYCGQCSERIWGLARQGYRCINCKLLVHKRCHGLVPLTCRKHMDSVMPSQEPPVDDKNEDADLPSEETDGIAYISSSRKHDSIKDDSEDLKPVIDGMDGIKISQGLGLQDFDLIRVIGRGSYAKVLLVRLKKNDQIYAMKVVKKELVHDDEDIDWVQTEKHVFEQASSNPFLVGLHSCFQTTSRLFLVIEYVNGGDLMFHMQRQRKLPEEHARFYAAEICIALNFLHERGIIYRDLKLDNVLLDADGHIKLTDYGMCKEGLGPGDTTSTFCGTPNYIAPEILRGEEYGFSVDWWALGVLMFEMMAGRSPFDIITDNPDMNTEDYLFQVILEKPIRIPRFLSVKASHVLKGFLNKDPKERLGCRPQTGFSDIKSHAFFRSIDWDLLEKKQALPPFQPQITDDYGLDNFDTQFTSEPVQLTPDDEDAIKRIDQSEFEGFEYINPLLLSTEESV
As to the kind of experiment: Inhibition of human recombinant PKCz at 15 nM in presence of ATP by radiometric assay relative to control.

Hepatocyte growth factor receptor (Homo sapiens), sequence (P08581 whole entry, looked up): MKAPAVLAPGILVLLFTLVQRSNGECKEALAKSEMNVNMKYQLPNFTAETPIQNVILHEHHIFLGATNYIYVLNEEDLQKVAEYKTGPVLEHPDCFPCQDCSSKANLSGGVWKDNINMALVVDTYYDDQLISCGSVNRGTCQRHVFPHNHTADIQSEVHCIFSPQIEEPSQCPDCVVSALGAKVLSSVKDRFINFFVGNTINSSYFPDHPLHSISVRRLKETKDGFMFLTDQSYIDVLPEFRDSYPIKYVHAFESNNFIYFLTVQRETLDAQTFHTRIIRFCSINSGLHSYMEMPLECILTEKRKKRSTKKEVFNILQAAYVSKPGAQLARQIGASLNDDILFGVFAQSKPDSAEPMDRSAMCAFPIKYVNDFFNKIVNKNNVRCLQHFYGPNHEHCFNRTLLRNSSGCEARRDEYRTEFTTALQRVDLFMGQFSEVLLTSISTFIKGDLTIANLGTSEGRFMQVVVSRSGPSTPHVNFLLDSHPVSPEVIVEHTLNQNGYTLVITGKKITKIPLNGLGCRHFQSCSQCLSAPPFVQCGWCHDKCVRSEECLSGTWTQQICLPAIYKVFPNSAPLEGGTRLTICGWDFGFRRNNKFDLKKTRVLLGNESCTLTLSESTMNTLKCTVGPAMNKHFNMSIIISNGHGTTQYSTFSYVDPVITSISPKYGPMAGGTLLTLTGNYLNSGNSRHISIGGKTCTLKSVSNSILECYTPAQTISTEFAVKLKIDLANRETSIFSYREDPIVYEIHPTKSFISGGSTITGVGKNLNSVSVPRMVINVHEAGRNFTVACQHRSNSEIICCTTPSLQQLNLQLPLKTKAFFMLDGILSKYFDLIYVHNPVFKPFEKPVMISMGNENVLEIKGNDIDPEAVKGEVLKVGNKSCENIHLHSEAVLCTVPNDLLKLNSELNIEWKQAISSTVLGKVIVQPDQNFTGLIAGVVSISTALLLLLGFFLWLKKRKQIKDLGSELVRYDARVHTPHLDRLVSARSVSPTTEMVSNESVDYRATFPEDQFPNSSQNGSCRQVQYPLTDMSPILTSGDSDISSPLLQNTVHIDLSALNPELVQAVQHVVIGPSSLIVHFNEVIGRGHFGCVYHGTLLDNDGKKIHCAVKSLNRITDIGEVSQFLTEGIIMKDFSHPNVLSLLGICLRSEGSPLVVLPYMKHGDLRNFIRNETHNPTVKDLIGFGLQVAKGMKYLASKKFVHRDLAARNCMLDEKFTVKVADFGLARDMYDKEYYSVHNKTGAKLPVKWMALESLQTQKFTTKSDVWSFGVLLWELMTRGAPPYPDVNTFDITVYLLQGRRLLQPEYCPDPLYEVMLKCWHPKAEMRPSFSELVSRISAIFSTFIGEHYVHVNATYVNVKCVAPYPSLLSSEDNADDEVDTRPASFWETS
Serine/threonine-protein kinase WNK1 (Homo sapiens), sequence (Q9H4A3 whole entry, looked up): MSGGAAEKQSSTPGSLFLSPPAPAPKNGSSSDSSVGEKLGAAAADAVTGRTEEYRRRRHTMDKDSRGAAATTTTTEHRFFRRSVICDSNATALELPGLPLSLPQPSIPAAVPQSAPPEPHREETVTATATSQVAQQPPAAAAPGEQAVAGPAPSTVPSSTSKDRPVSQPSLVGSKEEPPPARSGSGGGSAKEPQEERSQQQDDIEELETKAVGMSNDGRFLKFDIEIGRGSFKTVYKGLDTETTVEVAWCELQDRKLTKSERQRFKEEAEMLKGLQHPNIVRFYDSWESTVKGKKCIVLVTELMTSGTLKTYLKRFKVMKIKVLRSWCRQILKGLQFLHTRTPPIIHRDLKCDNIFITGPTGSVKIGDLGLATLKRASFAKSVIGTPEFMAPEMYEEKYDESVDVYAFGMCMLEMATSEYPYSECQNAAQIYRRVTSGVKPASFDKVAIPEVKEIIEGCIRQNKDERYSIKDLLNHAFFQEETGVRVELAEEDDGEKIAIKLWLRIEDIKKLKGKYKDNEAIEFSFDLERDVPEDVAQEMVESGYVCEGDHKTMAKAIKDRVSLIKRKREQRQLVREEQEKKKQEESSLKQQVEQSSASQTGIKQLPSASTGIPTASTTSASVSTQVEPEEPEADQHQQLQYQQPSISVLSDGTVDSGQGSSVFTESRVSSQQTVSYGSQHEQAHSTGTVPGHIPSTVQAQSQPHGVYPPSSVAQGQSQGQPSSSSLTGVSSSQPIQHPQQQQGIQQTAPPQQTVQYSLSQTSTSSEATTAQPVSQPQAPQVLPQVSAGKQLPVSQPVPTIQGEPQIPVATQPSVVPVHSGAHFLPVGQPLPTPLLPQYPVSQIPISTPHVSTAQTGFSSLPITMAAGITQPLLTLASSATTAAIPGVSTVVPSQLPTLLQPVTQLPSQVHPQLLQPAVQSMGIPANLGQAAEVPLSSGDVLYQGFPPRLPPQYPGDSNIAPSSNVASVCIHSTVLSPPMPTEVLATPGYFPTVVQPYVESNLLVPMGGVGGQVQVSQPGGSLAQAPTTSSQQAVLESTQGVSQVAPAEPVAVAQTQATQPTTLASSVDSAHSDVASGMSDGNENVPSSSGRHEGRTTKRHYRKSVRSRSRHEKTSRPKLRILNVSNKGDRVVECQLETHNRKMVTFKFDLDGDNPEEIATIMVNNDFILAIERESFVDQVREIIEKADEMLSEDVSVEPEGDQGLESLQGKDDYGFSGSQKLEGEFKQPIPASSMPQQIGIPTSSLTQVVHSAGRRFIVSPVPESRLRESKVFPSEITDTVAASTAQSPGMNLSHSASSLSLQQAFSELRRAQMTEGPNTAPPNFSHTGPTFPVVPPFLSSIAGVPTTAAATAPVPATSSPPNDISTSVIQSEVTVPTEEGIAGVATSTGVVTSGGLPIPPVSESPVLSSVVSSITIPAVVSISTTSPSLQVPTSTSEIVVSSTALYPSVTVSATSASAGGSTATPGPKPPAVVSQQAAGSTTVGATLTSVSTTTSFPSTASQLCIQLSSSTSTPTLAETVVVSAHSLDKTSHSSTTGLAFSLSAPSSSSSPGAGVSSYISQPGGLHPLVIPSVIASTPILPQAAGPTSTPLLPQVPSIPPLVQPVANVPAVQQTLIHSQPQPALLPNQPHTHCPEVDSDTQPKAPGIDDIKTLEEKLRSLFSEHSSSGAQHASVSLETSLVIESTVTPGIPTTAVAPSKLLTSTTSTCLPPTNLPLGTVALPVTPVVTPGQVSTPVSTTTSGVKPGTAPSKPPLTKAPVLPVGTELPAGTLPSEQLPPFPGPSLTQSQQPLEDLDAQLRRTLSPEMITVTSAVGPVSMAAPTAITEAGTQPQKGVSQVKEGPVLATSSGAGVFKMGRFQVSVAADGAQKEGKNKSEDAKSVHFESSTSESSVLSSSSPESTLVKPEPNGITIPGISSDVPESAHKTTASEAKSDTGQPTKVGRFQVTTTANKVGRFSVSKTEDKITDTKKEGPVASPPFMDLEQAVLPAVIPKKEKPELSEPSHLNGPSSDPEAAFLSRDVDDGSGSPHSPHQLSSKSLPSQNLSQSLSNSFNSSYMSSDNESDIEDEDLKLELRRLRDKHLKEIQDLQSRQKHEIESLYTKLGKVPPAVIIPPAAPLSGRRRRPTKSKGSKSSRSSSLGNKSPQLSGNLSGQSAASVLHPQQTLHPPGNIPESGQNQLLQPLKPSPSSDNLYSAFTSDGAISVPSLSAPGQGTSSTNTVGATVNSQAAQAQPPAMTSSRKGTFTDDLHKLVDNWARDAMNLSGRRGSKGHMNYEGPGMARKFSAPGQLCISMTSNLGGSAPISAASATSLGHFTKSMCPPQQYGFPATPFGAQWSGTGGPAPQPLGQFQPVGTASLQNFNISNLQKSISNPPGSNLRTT

Regarding `O=C(N[C@@H](C1CC1)C(F)(F)F)c1cc(-c2cnn3cc(-c4ccc(F)cc4)cnc23)cs1`, the figures for the fold change (FC) in assay [1] and in [3] were 0 and 0.1, respectively. In addition, the inhibition in [2] is 0%.

As to `CNC(=O)c1ccccc1Oc1nc(Nc2cc(OC)c(OC)c(OC)c2)ncc1Br`, the inhibition in assay [4] is 0%; in assay [5], 0%; in assay [7] it was 0%; in assay [8] it was 32%; in [9] it was 2%; in assay [11], 0%. Also, the figures for the fold change (FC) in assay [6] and in [10] were 0.15 and 0, respectively.

Consider `CC(C)[C@H](NC(=O)c1cc(-c2cnn3cc(-c4ccc(OCCN5CCCCC5)cc4)cnc23)cs1)C(F)(F)F`, for which the inhibition was 2% in assay [12], 5% in [13] and 0% in [14].

The term inhibition denotes the drop in the measured response relative to a control, in per cent.
